Legend:
[1] = cited from earlier work
[2] = cited from earlier work; remark: listed apart in the source
human plasma proteins = details: cited from earlier work
native EML4-ALK = details: read-out: IC90 for inhibition of native EML4-ALK; cellular assays; cited from earlier work
[3] = cited from earlier work; remark: listed apart in the source
[4] = cited from earlier work; remark: listed apart in the source
[5] = cited from earlier work; remark: listed apart in the source
[6] = Population pharmacokinetic model; type: in vivo, human; details: for Variability in CL/F explained by albumin: albumin as covariate in the final model
How it was run: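 Plasma measured by two validated LC/MS methods, combined range 0.1–2500 ng/mL. Inter-individual effects multivariate normal; residual error additive, proportional or mixed. Covariates tested on CL/F and V1/F in two steps. 1000 bootstrap replicates with replacement; 1000-replicate prediction-corrected VPC.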

[7] = system: patients with ALK + NSCLC who are ALK inhibitor naive; details: first interim analysis, blinded independent review committee; cited from earlier work
[8] = cited from earlier work; remark: listed apart in the source
[9] = system: patients with locally advanced or metastatic ALK-positive NSCLC; details: 180 mg qd with a 7-day lead-in at 90 mg qd; crizotinib-refractory patients; cited from earlier work
[10] = cited from earlier work; remark: listed apart in the source
EML4-ALK mutants = details: read-out: IC90 range for EML4-ALK mutants; cellular assays; cited from earlier work
[11] = single oral 180-mg radiolabeled dose, healthy volunteers

Q: With `COc1cc(N2CCC(N3CCN(C)CC3)CC2)ccc1Nc1ncc(Cl)c(Nc2ccccc2P(C)(C)=O)n1` [brigatinib] as the molecule, how does the “Enzymes metabolizing the remainder to inactive or minor metabolites” value [1] read?
A: primarily by cytochrome P450 (CYP) 3A and CYP2C8

Q: What about the Oral bioavailability [1] of the same molecule?
A: orally bioavailable

Q: What about the Permeability [2] of the same molecule?
A: high

Q: And the “Bound to human plasma proteins” value (human plasma proteins)?
A: approximately 90%

Q: And the IC90 (native EML4-ALK)?
A: 38 nM

Q: And the “Increase in unbound brigatinib systemic exposure (AUC0–∞), severe hepatic impairment (Child–Pugh C)” value [3]?
A: approximately 37%

Q: What about the “Decrease in maximum plasma concentration following a high-fat meal” value [4] of the same molecule?
A: 13%

Q: What about the “Effect of a high-fat meal on AUC” value [4] of the same molecule?
A: without a corresponding decrease in AUC

Q: What about the “Increase in unbound AUC0–∞, severe renal impairment vs normal renal function” value [5] of the same molecule?
A: approximately twofold

Q: And the “Variability in CL/F explained by albumin” value [6]?
A: approximately 5%

Q: What about the “Variability in CL/F explained by albumin” value ([6]; listed as Brigatinib) of the same molecule?
A: Albumin was included as a covariate on apparent clearance in the final population pharmacokinetic model, explaining approximately 5% of variability in apparent clearance.

Q: And the “Albumin covariate effect on CL/F, bootstrap median (2.5th to 97.5th percentile)” value ([6]; bootstrap of 1000 replicates)?
A: 0.656 (0.474–0.849)

Q: What about the “CL/F, bootstrap median (2.5th to 97.5th percentile)” value ([6]; bootstrap of 1000 replicates) of the same molecule?
A: 10.6 (10.2–11.1) L/h

Q: What about the “Mean transit time, bootstrap median (2.5th to 97.5th percentile)” value ([6]; bootstrap of 1000 replicates) of the same molecule?
A: 0.9 (0.8–1.0) h

Q: What about the “Q1/F, bootstrap median (2.5th to 97.5th percentile)” value ([6]; bootstrap of 1000 replicates) of the same molecule?
A: 12.8 (10.5–16.2) L/h

Q: What about the “Q2/F, bootstrap median (2.5th to 97.5th percentile)” value ([6]; bootstrap of 1000 replicates) of the same molecule?
A: 2.46 (1.09–4.76) L/h

Q: And the “V1/F, bootstrap median (2.5th to 97.5th percentile)” value ([6]; bootstrap of 1000 replicates)?
A: 208 (193–219) L

Q: And the “V2/F, bootstrap median (2.5th to 97.5th percentile)” value ([6]; bootstrap of 1000 replicates)?
A: 118 (83.6–147) L

Q: And the “V3/F, bootstrap median (2.5th to 97.5th percentile)” value ([6]; bootstrap of 1000 replicates)?
A: 82.3 (57.6–112) L

Q: And the “No. of transit compartments, bootstrap median” value ([6]; bootstrap of 1000 replicates, fixed)?
A: 2.35 (–)

Q: What about the “Inter-individual variability of mean transit time, % (% CV)” value ([6]; final population PK model) of the same molecule?
A: 59 (7.5) %

Q: What about the “Mean transit time, model estimate (% CV)” value ([6]; final population PK model) of the same molecule?
A: 0.9 (3.6) h

Q: And the “No. of transit compartments, model estimate” value ([6]; final population PK model, fixed at the population estimate)?
A: 2.35

Q: What about the “Mean transit time, model estimate (% CV)” value ([6]; final population PK model, listed as Brigatinib) of the same molecule?
A: 0.9 h

Q: And the “Higher CL/F at 95th percentile of albumin vs median albumin” value ([6]; predicted, higher than a patient with the median albumin value)?
A: ~20%

Q: What about the “Lower CL/F at 5th percentile of albumin vs median albumin” value ([6]; predicted, lower than a patient with the median albumin value) of the same molecule?
A: approximately 22%

Q: And the 12-month event-free rate [7]?
A: 67%

Q: What about the “Overall radiolabeled dose recovered as unchanged drug” value [8] of the same molecule?
A: Approximately 50%

Q: What about the “Administered dose recovered in feces” value [8, 11] of the same molecule?
A: approximately 65%

Q: What about the “Administered dose recovered in urine” value [8, 11] of the same molecule?
A: ~25%

Q: And the “Unchanged brigatinib in feces” value [8, 11]?
A: 41%

Q: What about the “Unchanged brigatinib in urine” value [8, 11] of the same molecule?
A: 86%

Q: And the Median progression-free survival [9]?
A: 16.7 months

Q: What about the Solubility [10] of the same molecule?
A: high

Q: And the IC90 (EML4-ALK mutants)?
A: 22 to 762 nM

— article PMC7862202 (Clinical Pharmacokinetics, 2020)
